Measured values reported in ChEMBL document CHEMBL5696442, “Discovery of type II inhibitors of TGFβ-activated kinase 1 (TAK1) and mitogen-activated protein kinase kinase kinase kinase 2 (MAP4K2)” (J Med Chem, 2015).
Active and inactive are the calls of the source. No cut-off for these calls is given here.

Experiments:
[1] = molecular target: TRAF2 and NCK-interacting protein kinase (Homo sapiens) (UniProt Q9UKE5); assay: Inhibition of ZC2/TNIK Lys1 labeling site in human Huh-7 cell lysate at 1 uM by KiNativ Profiling analysis relative to control; format: subcellular
[2] = molecular target: Ribosomal protein S6 kinase alpha-3 (Homo sapiens) (UniProt P51812); assay: Inhibition of RSK2 domain 1 Lys2 labeling site harbouring DLKPENILLDEEGHIKLTDFGLSK in human Huh-7 cell lysate at 1 uM by KiNativ Profiling analysis relative to control; format: subcellular
[3] = molecular target: T1, Mitogen-activated protein kinase kinase kinase 7 (Homo sapiens) (UniProt O43318); assay: Inhibition of TAK1 Lys2 labeling site harbouring DLKPPNLLLVAGGTVLK in human Huh-7 cells at 1 uM by KiNativ Profiling analysis relative to control; format: cell-based
T1 sequence (whole entry): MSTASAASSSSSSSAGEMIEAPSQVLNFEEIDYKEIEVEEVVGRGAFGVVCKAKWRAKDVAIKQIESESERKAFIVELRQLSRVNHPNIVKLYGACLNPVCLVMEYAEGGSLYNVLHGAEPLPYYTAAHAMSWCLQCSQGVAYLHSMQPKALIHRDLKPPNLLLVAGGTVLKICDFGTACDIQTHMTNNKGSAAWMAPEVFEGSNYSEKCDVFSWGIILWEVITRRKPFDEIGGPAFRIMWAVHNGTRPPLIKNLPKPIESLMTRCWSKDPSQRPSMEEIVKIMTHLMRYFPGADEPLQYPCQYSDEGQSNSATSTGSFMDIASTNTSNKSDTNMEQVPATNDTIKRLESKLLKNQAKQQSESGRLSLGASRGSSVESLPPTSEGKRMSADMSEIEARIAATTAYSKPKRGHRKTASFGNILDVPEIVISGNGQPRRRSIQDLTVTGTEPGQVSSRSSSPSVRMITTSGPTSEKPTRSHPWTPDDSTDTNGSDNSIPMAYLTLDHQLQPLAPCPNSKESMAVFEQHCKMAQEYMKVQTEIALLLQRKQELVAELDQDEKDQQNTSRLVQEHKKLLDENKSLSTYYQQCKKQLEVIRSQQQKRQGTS

[4] = molecular target: Calcium/calmodulin-dependent protein kinase type II subunit beta (Homo sapiens) (UniProt Q13554); assay: Inhibition of CAMK2B (unknown origin) at 10 uM by Ambit Kinomescan binding assay
[5] = molecular target: Mitogen-activated protein kinase 3 (Homo sapiens) (UniProt P27361); assay: Inhibition of ERK1 (unknown origin) at 10 uM by Ambit Kinomescan binding assay
[6] = molecular target: Serine/threonine-protein kinase Nek2 (Homo sapiens) (UniProt P51955); assay: Inhibition of NEK2 (unknown origin) at 10 uM by Ambit Kinomescan binding assay
[7] = molecular target: Serine/threonine-protein kinase SIK2 (Homo sapiens) (UniProt Q9H0K1); assay: Inhibition of SIK2 (unknown origin) at 10 uM by Ambit Kinomescan binding assay
[8] = molecular target: Serine/threonine-protein kinase/endoribonuclease IRE1 (Homo sapiens) (UniProt O75460); assay: Inhibition of IRE1 Lys2 labeling site in human A-375 cells at 5 uM by KiNativ Profiling analysis relative to control; format: cell-based
[9] = molecular target: Microtubule-associated serine/threonine-protein kinase 3 (Homo sapiens) (UniProt O60307); assay: Inhibition of MAST3 Lys2 labeling site in human A-375 cells at 5 uM by KiNativ Profiling analysis relative to control; format: cell-based
[10] = molecular target: Tyrosine-protein kinase CSK (Homo sapiens, UniProt P41240); assay: Inhibition of CSK ACT labeling site harbouring VSDFGLTKEASSTQDTGKLPVKWTAPEALR in human Huh-7 cells at 10 uM by KiNativ Profiling analysis relative to control; format: cell-based
[11] = molecular target: T2, Serine/threonine-protein kinase Chk1 (Homo sapiens) (UniProt O14757); assay: Inhibition of CHK1 K2 labeling site in human Huh-7 cells at 10 uM by KiNativ Profiling analysis relative to control; format: cell-based
T2 sequence (whole entry): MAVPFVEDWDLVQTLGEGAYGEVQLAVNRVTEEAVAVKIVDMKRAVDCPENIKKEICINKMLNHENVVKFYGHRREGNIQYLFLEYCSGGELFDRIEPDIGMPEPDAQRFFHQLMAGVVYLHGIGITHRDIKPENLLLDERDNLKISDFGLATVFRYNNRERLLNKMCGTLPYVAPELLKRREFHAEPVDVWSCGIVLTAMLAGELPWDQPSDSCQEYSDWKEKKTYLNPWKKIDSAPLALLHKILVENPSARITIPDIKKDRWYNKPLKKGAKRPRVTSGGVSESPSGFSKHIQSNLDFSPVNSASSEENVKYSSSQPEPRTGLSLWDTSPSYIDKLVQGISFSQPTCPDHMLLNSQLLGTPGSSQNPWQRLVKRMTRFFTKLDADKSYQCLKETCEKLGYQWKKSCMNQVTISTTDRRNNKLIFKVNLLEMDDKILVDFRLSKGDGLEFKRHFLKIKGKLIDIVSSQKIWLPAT

[12] = molecular target: RPS6KA1/RPS6KA2/RPS6KA3 (Homo sapiens) (UniProt P51812+Q15349+Q15418); assay: Inhibition of RSK1/2/3 Domain 1 K2 labeling site harbouring DLKPENILLDEEGHIK in human Huh-7 cells at 1 uM by KiNativ Profiling analysis relative to control; format: cell-based
[13] = Inhibition of Wnk1/2/4 ACT labeling site in human Huh-7 cells at 1 uM by KiNativ Profiling analysis relative to control; conditions: condition cancer
[14] = molecular target: Mitogen-activated protein kinase kinase kinase kinase 1 (Homo sapiens) (UniProt Q92918); assay: Inhibition of HPK1 (unknown origin) at 10 uM by Ambit Kinomescan binding assay relative to control; values are per cent of control
[15] = molecular target: cAMP-dependent protein kinase catalytic subunit alpha (Homo sapiens) (UniProt P17612); assay: Inhibition of PKAC alpha (unknown origin) at 1 uM by Ambit Kinomescan binding assay relative to control
Outline: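 In vitro ATP-site competition binding assay against a panel of over 420 kinases (KinomeScan), with compound tested at 10 or 1 μM.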

[16] = molecular target: 1-phosphatidylinositol 3-phosphate 5-kinase (Homo sapiens) (UniProt Q9Y2I7); assay: Inhibition of PIP5K3 ATP labeling site in human A-375 cells at 5 uM by KiNativ Profiling analysis relative to control; format: cell-based
[17] = molecular target: Mitogen-activated protein kinase kinase kinase 10 (Homo sapiens) (UniProt Q02779); assay: Inhibition of MLK2 (unknown origin) at 1 uM by Ambit Kinomescan binding assay relative to control; values are per cent of control
[18] = molecular target: Myosin light chain kinase 2, skeletal/cardiac muscle (Homo sapiens) (UniProt Q9H1R3); assay: Inhibition of MYLK2 (unknown origin) at 1 uM by Ambit Kinomescan binding assay relative to control; values are per cent of control
Myosin light chain kinase 2, skeletal/cardiac muscle (Homo sapiens), sequence (Q9H1R3 whole entry): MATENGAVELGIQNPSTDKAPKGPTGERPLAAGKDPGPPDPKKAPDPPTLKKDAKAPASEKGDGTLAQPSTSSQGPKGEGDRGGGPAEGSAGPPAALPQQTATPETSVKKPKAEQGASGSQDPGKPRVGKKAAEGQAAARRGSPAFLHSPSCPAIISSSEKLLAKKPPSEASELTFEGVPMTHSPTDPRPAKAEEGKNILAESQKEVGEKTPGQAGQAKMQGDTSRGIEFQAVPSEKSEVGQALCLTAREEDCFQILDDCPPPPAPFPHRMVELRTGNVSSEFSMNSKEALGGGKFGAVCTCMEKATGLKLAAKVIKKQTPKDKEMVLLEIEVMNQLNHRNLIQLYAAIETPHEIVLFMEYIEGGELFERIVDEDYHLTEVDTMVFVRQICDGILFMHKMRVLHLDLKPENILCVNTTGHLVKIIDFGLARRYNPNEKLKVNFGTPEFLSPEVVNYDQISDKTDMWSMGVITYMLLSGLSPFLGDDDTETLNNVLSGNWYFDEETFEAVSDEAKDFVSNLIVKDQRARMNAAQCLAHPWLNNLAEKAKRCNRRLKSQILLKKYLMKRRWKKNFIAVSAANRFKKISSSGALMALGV

Calcium/calmodulin-dependent protein kinase type II subunit beta (Homo sapiens), sequence (Q13554 whole entry): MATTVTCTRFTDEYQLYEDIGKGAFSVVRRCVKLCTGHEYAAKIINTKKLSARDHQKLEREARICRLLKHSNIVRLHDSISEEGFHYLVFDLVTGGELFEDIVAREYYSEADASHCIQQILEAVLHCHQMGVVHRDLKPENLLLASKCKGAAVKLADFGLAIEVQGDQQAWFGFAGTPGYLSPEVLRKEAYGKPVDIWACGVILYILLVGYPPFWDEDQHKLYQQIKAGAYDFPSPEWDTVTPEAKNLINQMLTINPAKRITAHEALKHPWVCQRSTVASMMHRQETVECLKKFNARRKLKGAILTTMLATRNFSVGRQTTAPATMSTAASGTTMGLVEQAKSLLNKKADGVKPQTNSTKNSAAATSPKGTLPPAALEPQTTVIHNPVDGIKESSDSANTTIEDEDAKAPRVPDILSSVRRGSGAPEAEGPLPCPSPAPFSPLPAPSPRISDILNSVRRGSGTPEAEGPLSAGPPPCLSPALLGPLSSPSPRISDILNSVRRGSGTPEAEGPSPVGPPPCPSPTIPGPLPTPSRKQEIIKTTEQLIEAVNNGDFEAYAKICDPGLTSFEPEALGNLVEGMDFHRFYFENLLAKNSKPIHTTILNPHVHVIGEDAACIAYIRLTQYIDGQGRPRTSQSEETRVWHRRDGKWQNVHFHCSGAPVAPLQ
TRAF2 and NCK-interacting protein kinase (Homo sapiens), sequence (Q9UKE5 whole entry, looked up, the tested form may be a part): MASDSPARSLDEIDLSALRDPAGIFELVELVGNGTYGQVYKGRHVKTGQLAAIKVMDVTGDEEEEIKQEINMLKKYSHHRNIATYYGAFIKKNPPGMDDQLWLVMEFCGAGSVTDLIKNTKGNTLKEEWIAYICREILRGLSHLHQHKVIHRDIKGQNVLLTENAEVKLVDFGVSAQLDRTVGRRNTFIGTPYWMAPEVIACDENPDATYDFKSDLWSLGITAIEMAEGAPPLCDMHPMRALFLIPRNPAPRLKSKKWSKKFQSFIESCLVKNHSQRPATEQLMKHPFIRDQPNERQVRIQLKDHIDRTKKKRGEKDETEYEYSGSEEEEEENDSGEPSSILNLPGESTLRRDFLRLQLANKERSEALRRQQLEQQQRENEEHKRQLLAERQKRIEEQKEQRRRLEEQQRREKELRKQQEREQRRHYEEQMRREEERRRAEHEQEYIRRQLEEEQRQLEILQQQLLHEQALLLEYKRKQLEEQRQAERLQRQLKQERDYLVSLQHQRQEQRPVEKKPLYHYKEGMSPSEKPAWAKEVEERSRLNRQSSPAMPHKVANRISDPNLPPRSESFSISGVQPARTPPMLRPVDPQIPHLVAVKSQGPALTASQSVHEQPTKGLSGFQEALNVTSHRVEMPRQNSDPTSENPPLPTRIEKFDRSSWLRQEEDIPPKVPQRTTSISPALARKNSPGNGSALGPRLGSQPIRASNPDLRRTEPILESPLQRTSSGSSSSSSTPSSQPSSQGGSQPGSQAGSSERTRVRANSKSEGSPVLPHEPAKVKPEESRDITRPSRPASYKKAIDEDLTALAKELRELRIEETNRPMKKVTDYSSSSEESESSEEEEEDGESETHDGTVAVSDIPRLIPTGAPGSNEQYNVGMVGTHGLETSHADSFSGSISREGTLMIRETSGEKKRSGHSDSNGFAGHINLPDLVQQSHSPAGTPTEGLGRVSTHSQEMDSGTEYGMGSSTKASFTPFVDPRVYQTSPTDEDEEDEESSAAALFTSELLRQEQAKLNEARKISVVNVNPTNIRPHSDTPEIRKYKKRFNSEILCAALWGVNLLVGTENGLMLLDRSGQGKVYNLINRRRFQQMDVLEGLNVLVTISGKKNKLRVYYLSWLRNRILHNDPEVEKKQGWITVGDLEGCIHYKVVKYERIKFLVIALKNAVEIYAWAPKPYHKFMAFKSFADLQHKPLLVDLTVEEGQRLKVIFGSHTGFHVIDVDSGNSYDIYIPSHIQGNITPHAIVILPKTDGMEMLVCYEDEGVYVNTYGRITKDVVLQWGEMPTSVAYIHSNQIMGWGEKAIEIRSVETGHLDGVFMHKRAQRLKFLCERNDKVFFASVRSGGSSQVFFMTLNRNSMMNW
Tyrosine-protein kinase CSK, sequence (P41240 2-450 limits assumed): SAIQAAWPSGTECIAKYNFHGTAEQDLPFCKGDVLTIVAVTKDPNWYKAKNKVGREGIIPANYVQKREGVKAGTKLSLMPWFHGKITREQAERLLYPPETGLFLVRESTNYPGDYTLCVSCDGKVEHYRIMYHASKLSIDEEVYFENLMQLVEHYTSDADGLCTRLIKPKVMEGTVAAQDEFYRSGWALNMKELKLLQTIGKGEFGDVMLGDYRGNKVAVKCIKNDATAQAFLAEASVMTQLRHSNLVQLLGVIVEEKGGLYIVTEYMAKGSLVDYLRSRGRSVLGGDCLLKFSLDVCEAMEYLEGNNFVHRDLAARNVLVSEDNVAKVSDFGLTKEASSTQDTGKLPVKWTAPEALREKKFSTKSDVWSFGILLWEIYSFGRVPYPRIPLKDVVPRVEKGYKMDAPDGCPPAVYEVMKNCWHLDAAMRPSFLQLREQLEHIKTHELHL
Serine/threonine-protein kinase SIK2 (Homo sapiens), sequence (Q9H0K1 whole entry, looked up): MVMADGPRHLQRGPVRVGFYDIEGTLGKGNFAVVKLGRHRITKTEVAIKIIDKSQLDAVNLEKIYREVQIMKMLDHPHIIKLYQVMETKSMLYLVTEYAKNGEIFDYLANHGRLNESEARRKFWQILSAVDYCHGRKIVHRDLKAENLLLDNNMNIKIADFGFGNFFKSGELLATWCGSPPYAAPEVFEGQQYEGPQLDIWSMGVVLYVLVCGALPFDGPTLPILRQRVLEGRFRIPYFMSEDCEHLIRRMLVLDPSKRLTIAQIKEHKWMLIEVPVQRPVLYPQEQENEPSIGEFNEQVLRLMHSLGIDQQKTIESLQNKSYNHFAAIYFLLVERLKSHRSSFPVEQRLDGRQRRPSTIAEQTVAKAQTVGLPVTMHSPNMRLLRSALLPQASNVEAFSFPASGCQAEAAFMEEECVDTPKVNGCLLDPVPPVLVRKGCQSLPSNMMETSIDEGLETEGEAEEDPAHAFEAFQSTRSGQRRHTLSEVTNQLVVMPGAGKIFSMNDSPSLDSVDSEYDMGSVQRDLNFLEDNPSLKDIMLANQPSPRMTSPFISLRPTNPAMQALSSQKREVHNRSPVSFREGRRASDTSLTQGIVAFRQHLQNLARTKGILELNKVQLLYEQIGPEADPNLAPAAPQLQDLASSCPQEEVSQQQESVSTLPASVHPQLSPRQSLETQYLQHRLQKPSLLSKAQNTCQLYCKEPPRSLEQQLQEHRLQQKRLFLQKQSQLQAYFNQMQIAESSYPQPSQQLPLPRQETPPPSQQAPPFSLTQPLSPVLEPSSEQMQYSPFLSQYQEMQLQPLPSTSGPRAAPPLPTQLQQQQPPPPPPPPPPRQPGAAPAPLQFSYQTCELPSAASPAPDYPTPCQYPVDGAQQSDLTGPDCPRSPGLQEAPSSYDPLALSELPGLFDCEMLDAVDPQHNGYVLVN
Serine/threonine-protein kinase Nek2 (Homo sapiens), sequence (P51955 whole entry): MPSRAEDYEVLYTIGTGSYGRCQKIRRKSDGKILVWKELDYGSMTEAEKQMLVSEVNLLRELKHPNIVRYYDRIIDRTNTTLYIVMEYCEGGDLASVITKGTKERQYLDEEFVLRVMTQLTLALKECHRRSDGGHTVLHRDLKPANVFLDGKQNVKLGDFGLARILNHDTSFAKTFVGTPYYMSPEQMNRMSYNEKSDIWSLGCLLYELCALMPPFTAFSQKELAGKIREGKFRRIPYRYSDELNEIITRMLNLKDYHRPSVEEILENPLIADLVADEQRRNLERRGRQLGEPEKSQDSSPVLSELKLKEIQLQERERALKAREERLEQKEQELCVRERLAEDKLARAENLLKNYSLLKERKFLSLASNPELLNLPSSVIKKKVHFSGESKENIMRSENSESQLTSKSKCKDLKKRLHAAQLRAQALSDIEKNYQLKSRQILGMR
Mitogen-activated protein kinase 3 (Homo sapiens), sequence (P27361 whole entry): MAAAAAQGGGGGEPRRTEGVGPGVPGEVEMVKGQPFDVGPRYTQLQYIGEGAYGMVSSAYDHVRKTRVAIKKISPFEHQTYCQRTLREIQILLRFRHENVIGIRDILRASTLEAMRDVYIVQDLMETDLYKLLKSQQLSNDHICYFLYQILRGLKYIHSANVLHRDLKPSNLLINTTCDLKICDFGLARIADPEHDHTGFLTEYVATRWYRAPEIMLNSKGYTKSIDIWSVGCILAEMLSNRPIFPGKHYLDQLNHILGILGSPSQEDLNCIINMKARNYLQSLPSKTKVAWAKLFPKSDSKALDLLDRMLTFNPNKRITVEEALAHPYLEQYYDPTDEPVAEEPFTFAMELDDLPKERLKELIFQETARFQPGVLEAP

CNc1cc(Oc2cc(C(=O)Nc3cc(N4CCN(C)CC4)cc(C(F)(F)F)c3)ccc2C)ncn1
inhibition [1]: 11.9%
inhibition [2]: 3.1%
inhibition [3]: 2.5%

CCN1CCN(Cc2ccc(NC(=O)c3ccc(C)c(Oc4ccnc5[nH]ccc45)c3)cc2C(F)(F)F)CC1
inhibition [4]: inactive
inhibition [5]: inactive
inhibition [6]: inactive
inhibition [7]: inactive
inhibition [8]: -5.7%
inhibition [9]: 4.8%
inhibition [10]: -2.7%
inhibition [11]: 3.5%
inhibition [12]: 5%
inhibition at 1 µM [13]: 7.6%
% of control [14]: 1.6%

CCN1CCN(Cc2ccc(NC(=O)c3ccc(C)c(/C=C/c4cnc5[nH]ccc5c4OC)c3)cc2C(F)(F)F)CC1
inhibition [15]: 84%
inhibition [16]: 7.6%
residual activity [17]: 53%
residual activity [18]: 4.6%
